Measured values reported in ChEMBL document CHEMBL4334542, “Antimalarial N 1,N 3-Dialkyldioxonaphthoimidazoliums: Synthesis, Biological Activity, and Structure-activity Relationships” (ACS Med Chem Lett, 2020).
pEC50, pIC50: −log10 of the molar value. The source made the active and inactive calls. The rule behind the calls is not given here.

Columns and labels:
[1] = Redox cycling activity of the compound […] measured after 45 mins by phenol red reagent based horseradish peroxidase coupled assay
In short: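 Redox cycling EC50 determined by the phenol red horseradish peroxidase assay.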

[2] = tested on: Plasmodium falciparum; test: Antimalarial activity against asexual stage of Plasmodium falciparum NF54 assessed as reduction in parasite growth at 1 uM incubated for 96 hrs by SYBR Green I dye-based fluorescence assay relative to control; format: functional; parameters: scale not given: the % may be the effect or the level left
[3] = tested on: Plasmodium falciparum; test: Antimalarial activity against sexual stage of Plasmodium falciparum 3D7 gametocytes assessed as reduction in parasite growth incubated for 3 days by alamar blue staining based assay; format: functional, organism-based; details: 3D7, 72 h
[4] = tested on: Plasmodium falciparum; test: Antimalarial activity against asexual stage of Plasmodium falciparum 3D7 infected in O-positive erythrocytes assessed as reduction in parasite growth incubated for 72 hrs by SYBR Green I dye-based spectrophotometric analysis; format: functional, organism-based; details: 3D7, 72 h
[5] = tested on: Plasmodium falciparum; test: Antimalarial activity against asexual stage of Plasmodium falciparum W2 assessed as reduction in parasite growth incubated for 96 hrs by SYBR Green I dye-based fluorescence assay; format: functional, organism-based; details: W2, 96 h
[6] = tested on: Plasmodium falciparum; test: Antimalarial activity against asexual stage of Plasmodium falciparum K1 assessed as reduction in parasite growth incubated for 96 hrs by SYBR Green I dye-based fluorescence assay; format: functional, organism-based; details: K1, 96 h
In short: (§1)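 Asexual NF54, K1 and W2 parasites; proliferation read as SYBR Green I fluorescence. IC50 is the concentration giving 50% of the net SYBR Green I fluorescence of untreated control cultures; mean ± SEM of n = 3 independent biological replicates.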

[7] = tested on: Plasmodium falciparum; test: Antimalarial activity against asexual stage of Plasmodium falciparum NF54 assessed as reduction in parasite growth incubated for 96 hrs by SYBR Green I dye-based fluorescence assay; format: functional, organism-based; details: NF54, 96 h; in short: as §1
[8] = tested on: Plasmodium falciparum; test: Antimalarial activity against Plasmodium falciparum NF54 early gametocytes transfected with luciferase gene incubated for 48 hrs by luciferase reporter gene assay; format: functional, organism-based; details: NF54, 48 h
In short: (§2)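 Gametocytes of NF54-Pfs16-GFP-Luc, early (>95% stage II/III) or late (>90% stage IV/V); luciferase read-out. IC50 is the concentration giving 50% reduction of luminescence; mean ± SEM of n = 3 independent biological replicates.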

[9] = tested on: Plasmodium falciparum; test: Antimalarial activity against Plasmodium falciparum NF54 late gametocytes transfected with luciferase gene incubated for 48 hrs by luciferase reporter gene assay; format: functional, organism-based; details: NF54, 48 h; in short: as §2
[10] = tested on: Plasmodium falciparum; test: Antimalarial activity against asexual stage of Plasmodium falciparum Dd2 infected in erythrocytes assessed as reduction in parasite growth incubated for 48 hrs under hypoxic condition by Hoechst 33342 staining based flow cytometry; format: functional, organism-based; details: Dd2, 48 h
In short: (§3)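 Asexual Dd2 and 3D7 parasites in erythrocytes; DNA content of infected cells measured by Hoechst 33342 staining and FACS. IC50 is the concentration giving 50% of the net fluorescence of untreated control cultures; mean ± SD of n = 3 separate determinations.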

[11] = tested on: CHO-K1; test: Cytotoxicity against CHOK1 cells assessed as reduction in cell viability incubated for 48 hrs by CellTiter 96 aqueous one solution assay; format: cell-based; details: Cricetulus griseus, CHO-K1, 48 h
In short: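 Cell growth measured by a tetrazolium dye assay. IC50 is the concentration reducing growth by 50% relative to untreated cultures; mean ± SD of n = 3 separate determinations.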

[12] = tested on: Plasmodium falciparum; test: Antimalarial activity against asexual stage of Plasmodium falciparum 3D7 infected in erythrocytes assessed as reduction in parasite growth incubated for 48 hrs under hypoxic condition by Hoechst 33342 staining based flow cytometry; format: functional, organism-based; details: 3D7, 48 h; in short: as §3
[13] = tested on: Plasmodium falciparum; test: Antimalarial activity against Plasmodium falciparum K1 incubated for 48 hrs by [3H]-hypoxanthine incorporation assay; format: functional, organism-based
[14] = tested on: Plasmodium falciparum; test: Antimalarial activity against Plasmodium falciparum NF54 incubated for 48 hrs by [3H]-hypoxanthine incorporation assay; format: functional, organism-based
[15] = tested on: Plasmodium falciparum; test: Antimalarial activity against Plasmodium falciparum TM90C2B incubated for 48 hrs by [3H]-hypoxanthine incorporation assay; format: functional, organism-based

Structure (SMILES) | pIC50 [5] | pIC50 [6] | pIC50 [7] | pIC50 [8] | pIC50 [9] | pIC50 [10] | pIC50 [11] | pIC50 [12] | other results
CCCCn1c(C)nc2c1C(=O)c1ccccc1C2=O | – | – | – | – | – | – | – | – | Activity [1]: inactive; Activity [2]: <=50%
CCOc1ccc(-[n+]2c3c(n(C)c2C)C(=O)c2ccccc2C3=O)cc1 | – | – | – | – | – | – | – | – | pEC50 [3]: 7.03; pEC50 [4]: 9.00
CCCC[n+]1c2c(n(CC(C)C)c1C)C(=O)c1ccccc1C2=O | 8.29 | 8.01 | 8.14 | 6.74 | 6.56 | – | – | – | –
Cc1n(CC(C)C)c2c([n+]1C)C(=O)c1ccccc1C2=O | 8.73 | 8.47 | 8.72 | 7.39 | 5.96 | – | – | – | –
Cc1n(C)c2c([n+]1C)C(=O)c1ccccc1C2=O | – | – | – | – | – | 7.58 | 5.24 | 7.65 | –
CCC[n+]1c2c(n(CC(C)C)c1C)C(=O)c1ccccc1C2=O | 8.67 | 8.35 | 8.53 | 6.57 | 6.07 | – | – | – | –
CCOc1ccc(N(C(C)=O)C2=C(N(C)C)C(=O)c3ccccc3C2=O)cc1 | – | – | – | – | – | – | – | – | pEC50 [3]: 6.50; pEC50 [4]: 7.49
CCCCCCCCCC[n+]1c2c(n(CC(C)C)c1C)C(=O)c1ccccc1C2=O | 8.21 | 7.88 | 8.30 | 6.43 | 6.63 | – | – | – | –
CCCn1c2c([n+](C3CC3)c1C)C(=O)c1ccccc1C2=O | – | – | – | – | – | 7.68 | 5.26 | 6.48 | –
CCCC[n+]1c2c(n(C(C)C)c1C)C(=O)c1ccccc1C2=O | – | – | – | – | – | 7.83 | 4.10 | 7.94 | –
CCCn1c2c([n+](C(C)C)c1C)C(=O)c1ccccc1C2=O | 8.66 | 8.51 | 8.64 | 6.79 | 6.25 | 8.10 | 4.57 | 8.40 | Activity [1]: Active; pIC50 [13]: 8.68; pIC50 [14]: 9.00; pIC50 [15]: 8.74
Cc1n(C)c2c([n+]1C(C)C)C(=O)c1ccccc1C2=O | – | – | – | – | – | 7.79 | 5.33 | 8.32 | –
CCCn1c(C)nc2c1C(=O)c1ccccc1C2=O | – | – | – | – | – | – | – | – | Activity [1]: inactive; Activity [2]: <=50%
CCn1c2c([n+](CC)c1C)C(=O)c1ccccc1C2=O | – | – | – | – | – | 7.72 | 4.83 | 8.22 | –
CCn1c(C)nc2c1C(=O)c1ccccc1C2=O | – | – | – | – | – | – | – | – | Activity [1]: inactive; Activity [2]: <=50%
C[C@H]1[C@H](OC(=O)CCC(=O)O)O[C@@H]2O[C@@]3(C)CC[C@H]4[C@H](C)CC[C@@H]1[C@@]24OO3 [ARTESUNATE] | – | 8.49 | 8.52 | 7.20 | 6.59 | 7.88 | – | 7.64 | pIC50 [13]: 8.85; pIC50 [14]: 8.49; pIC50 [15]: 8.57
Cc1n(CC(C)C)c2c([n+]1C1CC1)C(=O)c1ccccc1C2=O | 8.59 | 8.23 | 8.40 | 6.86 | 6.08 | – | – | – | –
Cc1n(C(C)C)c2c([n+]1C1CC1)C(=O)c1ccccc1C2=O | – | – | – | – | – | 7.60 | 4.84 | 7.80 | –
COCC[n+]1c2c(n(Cc3cnccn3)c1C)C(=O)c1ccccc1C2=O [SEPANTRONIUM BROMIDE] | – | – | – | – | – | 7.34 | – | 7.41 | –
CN(C)c1ccc2nc3ccc(N(C)C)cc3[s+]c2c1 [METHYLENE BLUE ANHYDROUS] | – | – | – | 7.02 | 6.84 | – | – | – | –
Cc1n(C)c2c([n+]1C1CC1)C(=O)c1ccccc1C2=O | – | – | – | – | – | 7.52 | 5.51 | 7.59 | –
Cc1n(CC(C)C)c2c([n+]1C(C)C)C(=O)c1ccccc1C2=O | 8.71 | 8.37 | 8.63 | 6.64 | 6.16 | – | – | – | –
CC1=CC(=O)c2ccccc2C1=O [MENADIONE] | – | – | – | – | – | – | – | – | Activity [2]: 20 - 40%
